# Laboratory results: ChEMBL document CHEMBL1140876, “Synthesis and antibacterial property of quinolines with potent DNA gyrase activity” (2009)
# Calls of active or inactive are those of the source. The calls are words filed in the database; no cut-off is given here.
# Columns and labels:
# [1] = Inhibition of DNA gyrase assessed as conversion of relaxed pBR322 to supercoiled form
# In short: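 Supercoiling in 15 µL reactions: gyrase assay buffer, 150 ng relaxed pBR322, 2–3 µL purified DNA gyrase, 3 h at 37 °C (E. coli); stopped with 50% glycerol/0.25% bromophenol blue; 1% agarose in 1× TBE pH 8.3, 90 V 3 h; ethidium bromide stain; supercoiled band brightness by densitometry. Ciprofloxacin comparator.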
# [2] = Inhibition of DNA gyrase assessed as pBR322 DNA relaxation at 2.5 uM
# In short: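 Gyrase (60 nM) was incubated with supercoiled pBR322 DNA (6 nM) and increasing compound concentrations (0, 0.1, 0.25, 0.5, 2.5) without ATP for 1 h at 37 °C. Relaxation of the supercoiled DNA was evaluated.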
# [3] = Inhibition of DNA gyrase assessed as pBR322 DNA relaxation at 5 uM
# In short: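 Relaxation without ATP: gyrase (60 nM) with supercoiled pBR322 DNA (6 nM) and drug at […] for 1 h at 37 °C; relaxation judged by gel. Ciprofloxacin, novobiocin and nalidixic acid comparators.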
# Staphylococcus aureus [4] = test: Antimicrobial activity against Staphylococcus aureus by broth microdilution assay; assay type: functional
# In short: (§1)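 Broth microdilution per NCCLS 1997 in 96-well plate; final inoculum 10^5 cfu/mL; incubated 35.7 °C in air 18–20 h; MIC read as lowest concentration with no visible growth.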
# Escherichia coli [5] = test: Antimicrobial activity against Escherichia coli by broth microdilution assay; assay type: functional; in short: as §1
# Pseudomonas aeruginosa [6] = test: Antimicrobial activity against Pseudomonas aeruginosa by broth microdilution assay; assay type: functional; in short: as §1
# Klebsiella pneumoniae [7] = test: Antimicrobial activity against Klebsiella pneumoniae by broth microdilution assay; assay type: functional; in short: as §1
# Salmonella typhi = test: Antimicrobial activity against Salmonella typhi by broth microdilution assay; assay type: functional, Salmonella enterica subsp. enterica serovar Typhi; details: Salmonella enterica
# In short: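 Broth microdilution in 96-well plates following the NCCLS 1997 protocol. Final inoculum was 10^5 cfu/mL, with a control organism run alongside. Plates were incubated at 35.7 °C in air for 18–20 h. MIC is the lowest concentration with no visible growth.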
# Bacillus subtilis [8] = test: Antimicrobial activity against Bacillus subtilis by broth microdilution assay; assay type: functional; in short: as §1
# Staphylococcus aureus [9] = test: Antimicrobial activity against Staphylococcus aureus at 5 ug after 24 hrs by disk diffusion method; assay type: functional; details: read-out: IZ
# In short: (§2)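 Inoculum made in 0.85% saline against McFarland standard, swabbed evenly onto nutrient agar; sterile filter-paper discs set equidistant and loaded with equal volumes of drug at varying amounts; zone of inhibition measured after 24 h at 37 °C; ciprofloxacin reference.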
# Escherichia coli [10] = test: Antimicrobial activity against Escherichia coli at 5 ug after 24 hrs by disk diffusion method; assay type: functional; details: read-out: IZ; in short: as §2
# Pseudomonas aeruginosa [11] = test: Antimicrobial activity against Pseudomonas aeruginosa at 5 ug after 24 hrs by disk diffusion method; assay type: functional; details: read-out: IZ; in short: as §2
# Klebsiella pneumoniae [12] = test: Antimicrobial activity against Klebsiella pneumoniae at 5 ug after 24 hrs by disk diffusion method; assay type: functional; details: read-out: IZ; in short: as §2
# Salmonella typhimurium [13] = test: Antimicrobial activity against Salmonella Typhimurium at 5 ug after 24 hrs by disk diffusion method; assay type: functional, Salmonella enterica subsp. enterica serovar Typhimurium; details: Salmonella enterica, read-out: IZ; in short: as §2
# Staphylococcus aureus [14] = test: Antimicrobial activity against Staphylococcus aureus at 10 ug after 24 hrs by disk diffusion method; assay type: functional; details: read-out: IZ; in short: as §2
# Escherichia coli [15] = test: Antimicrobial activity against Escherichia coli at 10 ug after 24 hrs by disk diffusion method; assay type: functional; details: read-out: IZ; in short: as §2
# Pseudomonas aeruginosa [16] = test: Antimicrobial activity against Pseudomonas aeruginosa at 10 ug after 24 hrs by disk diffusion method; assay type: functional; details: read-out: IZ; in short: as §2
# Klebsiella pneumoniae [17] = test: Antimicrobial activity against Klebsiella pneumoniae at 10 ug after 24 hrs by disk diffusion method; assay type: functional; details: read-out: IZ; in short: as §2
# Salmonella typhimurium [18] = test: Antimicrobial activity against Salmonella Typhimurium at 10 ug after 24 hrs by disk diffusion method; assay type: functional, Salmonella enterica subsp. enterica serovar Typhimurium; details: Salmonella enterica, read-out: IZ; in short: as §2
# Staphylococcus aureus [19] = test: Antimicrobial activity against Staphylococcus aureus at 15 ug after 24 hrs by disk diffusion method; assay type: functional; details: read-out: IZ; in short: as §2
# Escherichia coli [20] = test: Antimicrobial activity against Escherichia coli at 15 ug after 24 hrs by disk diffusion method; assay type: functional; details: read-out: IZ; in short: as §2
# Pseudomonas aeruginosa [21] = test: Antimicrobial activity against Pseudomonas aeruginosa at 15 ug after 24 hrs by disk diffusion method; assay type: functional; details: read-out: IZ; in short: as §2
# Klebsiella pneumoniae [22] = test: Antimicrobial activity against Klebsiella pneumoniae at 15 ug after 24 hrs by disk diffusion method; assay type: functional; details: read-out: IZ; in short: as §2
# Salmonella typhimurium [23] = test: Antimicrobial activity against Salmonella Typhimurium at 15 ug after 24 hrs by disk diffusion method; assay type: functional, Salmonella enterica subsp. enterica serovar Typhimurium; details: Salmonella enterica, read-out: IZ; in short: as §2
# Bacillus subtilis [24] = test: Antimicrobial activity against Bacillus subtilis at 15 ug after 24 hrs by disk diffusion method; assay type: functional; details: read-out: IZ; in short: as §2
# Staphylococcus aureus [25] = test: Antimicrobial activity against Staphylococcus aureus at 20 ug after 24 hrs by disk diffusion method; assay type: functional; details: read-out: IZ; in short: as §2
# Escherichia coli [26] = test: Antimicrobial activity against Escherichia coli at 20 ug after 24 hrs by disk diffusion method; assay type: functional; details: read-out: IZ; in short: as §2
# Pseudomonas aeruginosa [27] = test: Antimicrobial activity against Pseudomonas aeruginosa at 20 ug after 24 hrs by disk diffusion method; assay type: functional; details: read-out: IZ; in short: as §2
# Klebsiella pneumoniae [28] = test: Antimicrobial activity against Klebsiella pneumoniae at 20 ug after 24 hrs by disk diffusion method; assay type: functional; details: read-out: IZ; in short: as §2
# Salmonella typhimurium [29] = test: Antimicrobial activity against Salmonella Typhimurium at 20 ug after 24 hrs by disk diffusion method; assay type: functional, Salmonella enterica subsp. enterica serovar Typhimurium; details: Salmonella enterica, read-out: IZ; in short: as §2
# Bacillus subtilis [30] = test: Antimicrobial activity against Bacillus subtilis at 20 ug after 24 hrs by disk diffusion method; assay type: functional; details: read-out: IZ; in short: as §2
# Staphylococcus aureus [31] = test: Antimicrobial activity against Staphylococcus aureus at 25 ug after 24 hrs by disk diffusion method; assay type: functional; details: read-out: IZ; in short: as §2
# Escherichia coli [32] = test: Antimicrobial activity against Escherichia coli at 25 ug after 24 hrs by disk diffusion method; assay type: functional; details: read-out: IZ; in short: as §2
# Pseudomonas aeruginosa [33] = test: Antimicrobial activity against Pseudomonas aeruginosa at 25 ug after 24 hrs by disk diffusion method; assay type: functional; details: read-out: IZ; in short: as §2
# Klebsiella pneumoniae [34] = test: Antimicrobial activity against Klebsiella pneumoniae at 25 ug after 24 hrs by disk diffusion method; assay type: functional; details: read-out: IZ; in short: as §2
# Salmonella typhimurium [35] = test: Antimicrobial activity against Salmonella Typhimurium at 25 ug after 24 hrs by disk diffusion method; assay type: functional, Salmonella enterica subsp. enterica serovar Typhimurium; details: Salmonella enterica, read-out: IZ; in short: as §2
# Bacillus subtilis [36] = test: Antimicrobial activity against Bacillus subtilis at 25 ug after 24 hrs by disk diffusion method; assay type: functional; details: read-out: IZ; in short: as §2
smiles,measurement,setting,value
CCn1cc(C(=O)O)c(=O)c2ccc(C)nc21,Activity,[1],Active
same,Activity,[2],Active
O=C1c2ccccc2C(=O)C12Nc1ccc(Br)cc1[C@H]1OCCC[C@H]12,Activity,[1],Active
same,Activity,[3],inactive
same,MIC50,Staphylococcus aureus [4],64 µg/mL
same,MIC90,Staphylococcus aureus [4],64 µg/mL
same,MIC50,Escherichia coli [5],2 µg/mL
same,MIC90,Escherichia coli [5],4 µg/mL
same,MIC50,Pseudomonas aeruginosa [6],1 µg/mL
same,MIC90,Pseudomonas aeruginosa [6],8 µg/mL
same,MIC50,Klebsiella pneumoniae [7],0.25 µg/mL
same,MIC90,Klebsiella pneumoniae [7],4 µg/mL
same,MIC50,Salmonella typhi,1.64 µg/mL
same,MIC90,Salmonella typhi,2.5 µg/mL
same,MIC50,Bacillus subtilis [8],5 µg/mL
same,MIC90,Bacillus subtilis [8],5 µg/mL
same,zone of inhibition at 5 µg/disc,Staphylococcus aureus [9],8 mm
same,zone of inhibition at 5 µg/disc,Escherichia coli [10],8 mm
same,zone of inhibition at 5 µg/disc,Pseudomonas aeruginosa [11],10 mm
same,zone of inhibition at 5 µg/disc,Klebsiella pneumoniae [12],8 mm
same,zone of inhibition at 5 µg/disc,Salmonella typhimurium [13],8 mm
same,zone of inhibition at 10 µg/disc,Staphylococcus aureus [14],9 mm
same,zone of inhibition at 10 µg/disc,Escherichia coli [15],9 mm
same,zone of inhibition at 10 µg/disc,Pseudomonas aeruginosa [16],14 mm
same,zone of inhibition at 10 µg/disc,Klebsiella pneumoniae [17],10 mm
same,zone of inhibition at 10 µg/disc,Salmonella typhimurium [18],10 mm
same,zone of inhibition at 15 µg/disc,Staphylococcus aureus [19],10 mm
same,zone of inhibition at 15 µg/disc,Escherichia coli [20],10 mm
same,zone of inhibition at 15 µg/disc,Pseudomonas aeruginosa [21],16 mm
same,zone of inhibition at 15 µg/disc,Klebsiella pneumoniae [22],13 mm
same,zone of inhibition at 15 µg/disc,Salmonella typhimurium [23],13 mm
same,zone of inhibition at 15 µg/disc,Bacillus subtilis [24],8 mm
same,zone of inhibition at 20 µg/disc,Staphylococcus aureus [25],12 mm
same,zone of inhibition at 20 µg/disc,Escherichia coli [26],12 mm
same,zone of inhibition at 20 µg/disc,Pseudomonas aeruginosa [27],20 mm
same,zone of inhibition at 20 µg/disc,Klebsiella pneumoniae [28],14 mm
same,zone of inhibition at 20 µg/disc,Salmonella typhimurium [29],14 mm
same,zone of inhibition at 20 µg/disc,Bacillus subtilis [30],9 mm
same,zone of inhibition at 25 µg/disc,Staphylococcus aureus [31],14 mm
same,zone of inhibition at 25 µg/disc,Escherichia coli [32],13 mm
same,zone of inhibition at 25 µg/disc,Pseudomonas aeruginosa [33],23 mm
same,zone of inhibition at 25 µg/disc,Klebsiella pneumoniae [34],16 mm
same,zone of inhibition at 25 µg/disc,Salmonella typhimurium [35],16 mm
same,zone of inhibition at 25 µg/disc,Bacillus subtilis [36],10 mm
